Assay outcomes (PubChem)
HMGR II inh: inhibitors of E. faecalis class II HMGR, primary screen, biochemical, Enterococcus faecalis; HMG-CoA reductase (Enterococcus faecalis, mvaE); purified E. faecalis HMGR, NADPH absorbance 340 nm kinetic; inhibition, % at 10 µM; 190,000 tested, 0.41% active;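 active = inhibition above a set limit, the median over all tested compounds plus 3 SD, cut at about 9.5% in these data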;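 note: enzyme runs in reverse so mevalonate oxidation gives rising NADPH absorbance; 0% = complete reaction with DMSO and 100% = background rate lacking mevalonate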
Calpain2 inh: inhibitors of pig calpain II, primary screen, biochemical, fluorogenic peptide substrate, 1536-well; inhibition, % at 16 µM; purified calpain II, 30 min; AID 1236, 2008; 220,000 tested, 0.37% active;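 active = inhibition above about 50%, limit read from the data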
PMI act satM6P: human PMI activators, high substrate, primary screen, biochemical, fluorescence intensity, near-saturating mannose 6-phosphate | activation factor at 20 µM | AID 1216, 2008 | 190,000 tested, 0.34% active | coupled PMI enzyme assay, resazurin fluorescence, 20 min; stronger effect = higher value; 1 = untreated enzyme, 0 = substrate-free blank;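 active = activation factor of 2 or more at 20 µM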
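Test system – human PMI in coupled enzyme assay · Timing – 20 min incubation at room temperature · Detection – Diaphorase-driven resazurin-to-resorufin fluorescence, excitation 544, emission 590 nm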
Rad51 HR inh: human RAD51 strand exchange inhibitors, primary screen, biochemical, fluorescence | hRad51 DNA strand exchange, fluorescence dequenching | inhibition, % at 10 µM | 200,000 tested, 0.085% active;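 active = inhibition above 40% at the single screening dose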;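 note: 0% = DMSO control wells and 100% = blanks with heterologous ssDNA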
Target sequence (Q06609 whole entry, looked up): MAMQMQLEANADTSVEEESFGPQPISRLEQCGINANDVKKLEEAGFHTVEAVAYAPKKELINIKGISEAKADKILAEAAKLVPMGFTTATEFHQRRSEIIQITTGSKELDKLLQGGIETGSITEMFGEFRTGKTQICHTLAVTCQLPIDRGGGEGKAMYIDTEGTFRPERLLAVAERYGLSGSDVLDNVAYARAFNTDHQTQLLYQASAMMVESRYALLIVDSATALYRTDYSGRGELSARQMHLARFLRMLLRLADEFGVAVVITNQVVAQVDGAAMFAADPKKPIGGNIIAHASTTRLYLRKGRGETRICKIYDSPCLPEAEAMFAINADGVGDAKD
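Test system: preformed human Rad51 ssDNA filaments. Compound dosing: single dose, 10 µM final compound. Incubation: filaments 15 min 37 °C, then compound 30 min. Technique: FRET fluorescence dequenching, excitation 485 nm, emission 520 nm. Read-out basis: percent inhibition from fluorescence, normalised to plate control and blank means. Benchmarks: plate controls and plate blanks.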
PMI activator: activators of human PMI, primary screen, biochemical, fluorescence intensity, near-Km mannose 6-phosphate; AID 1214, 2008; 190,000 tested, 0.005% active; activation factor at 20 µM; purified human PMI, coupled resazurin fluorescence, 20 min; stronger effect = higher value; 1 = vehicle control, 0 substrate-free wells;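 active = activation factor of 2 or more at 20 µM, relative to plate controls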
* hit, by the source's call; i = inactive; . = not tested or not shown. Most compounds without a hit are left out; they make up all but 1.1% or so of the library.

SMILES	HMGR II inh	Calpain2 inh	PMI act satM6P	Rad51 HR inh	PMI activator
CNS(=O)(=O)c1ccc2nc(NC(=O)c3ccc(N4C(=O)CCC4=O)cc3)sc2c1	10*	-44	0.9	-2	1
FC(F)(F)Oc1ccc(NC(=S)Nc2ccc(OC(F)(F)F)cc2)cc1	.	16	.	8	.
O=C(O)c1cc(N/N=C/c2ccc(N3CCOCC3)cc2)ccc1Cl	.	-6	.	-5	.
S=C(NCc1ccc2[nH]c3c(c2c1)CCCC3)Nc1ccccc1	9.8*	-3	1	3	1
CCCCN(CCCC)C(=O)/C=C/c1cccc([N+](=O)[O-])c1	0	62*	0.9	0	0.9
CCCCNCC(=O)Nc1sc(C)c(C)c1C(=O)OCC	-4	-9	0.9	1	0.9
O=C(CCc1nnc(COc2ccccc2)o1)NCCc1cccs1	2	-18	1.1	7	1
O=C1NCCC/C1=N/Nc1ccc(F)cc1	-3	-2	2.2*	7	1.6
COc1ccc(NC(=O)N2CCN(c3nc(-c4cccc(OC)c4)cs3)CC2)cc1	-1	5	0.8	1	0.8
S=C1Cc2ccccc2N1	.	55*	.	3	.
CCN(CC)C(=S)NC(=O)c1cccnc1	18*	-21	0.9	6	0.8
CCN(CC)Cc1c(C(=O)N2CCc3ccccc3C2)nc2ccc(Cl)cn12	17*	-20	0.9	-5	1
CN1CCN(C(=O)C2CCN(c3ncc(C(F)(F)F)cc3Cl)CC2)CC1	-2	-2	1	3	1
Cc1ccccc1C(=O)N1CCN=C1SCc1ccc([N+](=O)[O-])cc1	-3	25	1	.	1.1
Clc1ccc(-c2ccc(-c3nn4c(-c5ccco5)nnc4s3)o2)cc1	.	.	.	2	.
COCCn1c(N)c(N(Cc2ccccc2)C(=O)c2oc3ccccc3c2C)c(=O)[nH]c1=O	2	-38	0.9	-2	0.9
CC(C)(C)c1ccccc1OCCCCCNCCO	0	-7	0.9	-6	0.9
O=C(CSc1nc2ccccc2c(=O)n1-c1ccccc1)N1CCc2ccccc21	-8	68*	1	-7	0.9
O=C(NCc1ccccc1Cl)c1cc([N+](=O)[O-])ccc1Cl	19*	-14	1.2	.	1
O=c1c2c3c(sc2n2cnnc2n1Cc1ccccc1)CN(Cc1ccccc1)CC3	.	.	2*	-9	1.5
CC1(C)C(C=C(Cl)Cl)C1C(=O)Nc1ccc([N+](=O)[O-])cc1 (stereo not given)	3	53*	0.9	-2	0.8
COc1cccc(C(=O)Nc2cccc(-c3nnc(-c4ccco4)o3)c2)c1	-4	56*	0.9	.	0.9
CC(C)C[C@H](NC(=O)c1ccc(OC2CCN(C(=O)C3CC3)CC2)cc1)C(N)=O	-5	-28	1.1	19	1
O=C(c1cc(COc2c(F)cccc2F)on1)N1CCC(c2ccccc2F)C1 (stereo not given)	-6	28	0.9	-7	0.9
COc1cc(NC(=S)N2CCC(C(N)=O)CC2)c(OC)cc1Cl	3	-13	1	10	1
SMILES	HMGR II inh	Calpain2 inh	PMI act satM6P	Rad51 HR inh	PMI activator
Cc1ccc(/C=N/n2c(C)nc3ccccc3c2=O)s1	-5	-2	1	2	1
O=C(Nc1ccc(N2CCCCC2)cc1)c1ccc2c(c1)OCCO2	27*	-19	0.9	5	1
O=C(CN1CCN(Cc2ccccc2)CC1)c1ccc(Br)cc1	4	15	2.4*	.	1.5
O=C(Cc1nc2ccccc2[nH]1)N/N=C/c1ccccc1	2	-3	0.9	-9	0.9
CC(C)CSC1=NSC2=NC(=O)/C(=C\c3coc4ccccc4c3=O)C(=N)N12	-8	-28	2*	i	1.6
CN(C)C(=O)c1cn(-c2ccccc2)nc1-c1cc2ccccc2oc1=O	3	-410	1	24	1
CC(C)CN1CCC(CNC(=O)CCc2nnc(Cc3c[nH]c4ccccc34)o2)CC1	-3	-18	1	3	1.1
Fc1ccc(CNc2nc(-c3ccccc3)nc3ccccc23)cc1	0	55*	0.9	2	0.8
CSCC[C@H](NC(=O)Nc1ccc(S(N)(=O)=O)cc1)C(=O)O	.	-7	.	-2	.
CCC(=O)N/N=C(\C)CC(=O)Nc1ccc2c(c1)OCCO2	0	14	1	6	1
CCOC(=O)C(NC(=O)Cc1ccccc1)(Nc1cc(C)on1)C(F)(F)F (stereo not given)	12*	-14	0.9	-2	1
COc1ccc(CCNC(=O)COC(=O)c2cc(OC)c(OC)cc2OC)cc1OC	-2	-20	1	-10	0.9
Cc1cccc(C2Nc3ccccc3C(=O)N2c2ccc(F)cc2)n1 (stereo not given)	9.8*	i	1	-2	1
CN(C(=O)CCN1C(=O)C(C)(C)Nc2ccccc21)c1ccccc1	36*	14	0.9	-4	0.9
Cc1c(C(C)(C)C)c(C=S)n2ccccc12	-6	-16	2*	-4	1.6
COc1ccccc1NC(=O)COC(=O)C12CC3CC(CC(Cl)(C3)C1)C2	-5	62*	0.9	14	0.9
CCn1c(=S)ccc2ccc(OC)cc21	-3	-11	2*	10	1.6
COc1ccc(-n2c(CNc3ccc(C)cc3)nnc2SCC(=O)Nc2nc(-c3ccccc3)cs2)cc1	-5	68*	1.1	-1	1.1
O=S(=O)(Nc1ccc(-n2cccc2)cc1)c1ccc(Cl)cc1Cl	-6	65*	0.8	4	0.8
COc1cccc(C2=CC(c3cccs3)n3nnnc3N2)c1 (stereo not given)	-4	68*	1	-3	1
Cc1ccc2c(CC(=O)NC3CCCc4ccccc43)coc2c1 (stereo not given)	-3	9	0.9	-4	0.8
O=C(CSCc1ccc(Cl)cc1)NCc1ccccn1	4	15	1	1	1
O=C(CN1C(=O)/C(=C/c2cccc(Br)c2)SC1=S)Nc1cccnc1	3	-12	1	-7	1
CN(C)N=Nc1ccc(S(N)(=O)=O)cc1	-4	-11	1	-4	0.9
O=C(COC(=O)C1CCN(C(=O)c2ccc(Cl)cc2)CC1)c1ccco1	0	-5	1	1	1
Cc1ccc(NC(=S)NC(C)CCc2ccccc2)cc1C (stereo not given)	-7	64*	1	-24	1
CSC1=NC(C(Cl)(Cl)Cl)N=C(c2ccc(C)cc2)N1 (stereo not given)	0	-3	2.3*	3	1.9
